Entries after “also recorded” stand apart in the source; their conditions may differ.
Key:
Biotin-Grb2 SH2 domain = Biotin-Grb2 SH2 domain (Homo sapiens, UniProt P62993); assay: SPR direct binding, streptavidin-captured biotin-Grb2 SH2 domain; details: Biotin-Grb2, SA capture; reference line of the ratio
PC3M cells [1] = assay: Cell migration in modified Boyden chambers, HGF-stimulated; assay type: cell-based; details: HGF 50 ng/ml
How it was run: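 PC3M cells pretreated with test compound for 24 h, then seeded at 200,000 cells per modified Boyden chamber. Migration stimulated with recombinant human HGF (50 ng/ml), with unstimulated cells run in parallel. Migrated cells counted by light microscopy in four fields (1 × 1.4 mm) per well, triplicate wells per condition. Means expressed as percent maximum ± standard deviation, with a dose-response series.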

PAK1 [2] = assay: PAK1 activation; assay type: cell-based; details: PC3M cells, 1 uM, 16 h
How it was run: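 PC3M cells serum-deprived and either treated with test compound (1 uM) or left untreated for 16 h. They were then left unstimulated or briefly stimulated with HGF (50 ng/mL) for set times. Lysates run on SDS-PAGE and immunoblotted with anti-phospho-PAK1 antibody, with total PAK1 immunoblot as loading control.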

PAK1 [3] = assay: PAK1 nuclear translocation; assay type: cell-based; details: PC3M cells, 16 h, relative to nuclear CREB
How it was run: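 PC3M cells treated with test compound for 16 h. Nuclear extracts prepared in high-salt buffer, resolved by SDS-PAGE and immunoblotted for PAK1, with CREB immunoblotted as reference.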

PC3M cells [4] = assay: Lamellipodia formation at wound edge, phalloidin staining, PC3M; assay type: cell-based; details: HGF + 1 uM compound
MDCK cells = assay: Lamellipodia formation at wound edge, phalloidin staining, MDCK; assay type: cell-based, canine; details: HGF + 1 uM compound
cell motility = details: cited from earlier work
angiogenesis = details: cited from earlier work
tumor metastasis = details: cited from earlier work
[5] = system: Grb2-EGFR and Grb2-c-Met interactions; details: co-immunoprecipitation; cited from earlier work
[6] = system: Grb2 and focal adhesion kinase (FAK); details: treatment of cells; cited from earlier work
Grb2 SH2 domain = Grb2 SH2 domain (Homo sapiens, UniProt P62993); assay: SPR direct binding, amine-coupled Grb2 SH2 domain; details: for Ratio: Grb2, amine coupling, affinity relative to compound 2
Grb2 SH2 domain, sequence (P62993 60-152 limits assumed): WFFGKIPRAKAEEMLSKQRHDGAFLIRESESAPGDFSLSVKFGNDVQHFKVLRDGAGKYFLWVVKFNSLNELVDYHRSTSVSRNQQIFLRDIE

Grb2 = Grb2 (Homo sapiens, UniProt P62993); assay type: binding; details: SK-LMS-1 lysate; for Capture of Grb2 on compound-conjugated SA beads (anti-Grb2 immunoblot): compound 3 uM, washes 150-500 mM NaCl
Grb2, sequence (P62993 whole entry): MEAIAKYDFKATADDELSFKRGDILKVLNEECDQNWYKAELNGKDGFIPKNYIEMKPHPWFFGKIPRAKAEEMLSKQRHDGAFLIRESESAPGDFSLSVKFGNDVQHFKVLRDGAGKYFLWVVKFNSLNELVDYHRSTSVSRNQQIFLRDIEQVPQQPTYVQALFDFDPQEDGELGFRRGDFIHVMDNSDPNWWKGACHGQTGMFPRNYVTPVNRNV
How it was run: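 SK-LMS-1 cells serum-deprived 16 h, stimulated with recombinant human HGF (25 ng/ml) for 20 min and lysed in cold non-ionic detergent buffer. Biotinylated test compound (3 uM) incubated with lysate 1 h on ice. Streptavidin beads then mixed in 1 h at 4°C and washed 5 times in lysis buffer with increasing NaCl (150–500 mM). Read-out: SDS-PAGE and anti-Grb2 immunoblot.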

[7] = molecular target: proteins of SK-LMS-1 cell lysates (Homo sapiens, UniProt P62993); assay type: binding; details: compound-conjugated SA beads, cell extracts
proteins of SK-LMS-1 cell lysates (Homo sapiens, UniProt P62993), sequence (P62993 whole entry): as above
How it was run: (§1)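 Biotinylated test compound captured proteins from HGF-stimulated (25 ng/ml, 20 min) SK-LMS-1 detergent lysate on streptavidin beads, washed with 150–500 mM NaCl. Beads exchanged into 100 mM ammonium bicarbonate, reduced (10 mM DTT, 1 h, 51°C), alkylated (55 mM iodoacetamide, 45 min, 25°C) and trypsin-digested 6 h at 25°C. Acidified peptides analysed by nLC-ESI-MS/MS (ion trap, top-seven data-dependent) and searched against human NCBI database.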

[8] = system: proteins of SK-LMS-1 cell lysates; assay type: binding, human; details: cell lysates; two or more unique peptides observed
How it was run: as §1

Biotin-Grb2 SH2 domain, sequence (P62993 60-152 limits assumed): as the sequence (P62993 60-152 limits assumed) above

NC(=O)C[C@H](NC(=O)C1(NC(=O)[C@H](Cc2ccc(C(C(=O)O)C(=O)O)cc2)NC(=O)C(=O)O)CCCCC1)C(=O)NCCCc1cccc2ccccc12 [Compound 1]
Ratio (Biotin-Grb2 SH2 domain): 1
Inhibition of cell migration (in words) (PC3M cells [1]): Inhibition of cell migration
Steady state level of PAK1 autophosphorylation (PAK1 [2]; no HGF): little effect
HGF-stimulated PAK1 activation (PAK1 [2]; then HGF 50 ng/mL): completely inhibited
PAK1 nuclear translocation (PAK1 [3]): decreased PAK1 nuclear translocation
Actin reorganization and lamellipodia formation (phalloidin staining) (PC3M cells [4]): markedly reduced phalloidin staining at the leading edge
Lamellipodia extension into the wound (MDCK cells): significantly reduced the area and distance that lamellipodia extended into the wound
Cell motility (cell motility): blocks cell motility in a dose dependent fashion; also recorded: can inhibit cell motility
Angiogenesis (angiogenesis): inhibit
Tumor metastasis in vivo (tumor metastasis): inhibit
Grb2-EGFR and Grb2-c-Met interactions [5]: able to disrupt Grb2-EGFR and Grb2-c-Met interactions
HGF-stimulated physical association between Grb2 and FAK [6]: disrupts HGF-stimulated physical association between Grb2 and focal adhesion kinase (FAK)

NC(=O)C[C@H](NC(=O)C1(NC(=O)[C@H](Cc2ccc(C(C(=O)O)C(=O)O)cc2)NC(=O)C(=O)O)CCCCC1)C(=O)NCCCc1cccc2c(O)cccc12 [Compound 2, 2-{4-[2-(1-(1S)-{2-Carbamoyl-1-[3-(5-hydroxy-naphthalen-1-yl)-propylcarbamoyl]-ethylcarbamoyl}-cyclohexylcarbamoyl)-2-(2S)-(oxalyl-amino)-ethyl]-phenyl}-malonic acid]
Ratio (Grb2 SH2 domain): 1
Ratio (Biotin-Grb2 SH2 domain): 1

NC(=O)C[C@H](NC(=O)C1(NC(=O)[C@H](Cc2ccc(O)cc2)NC(=O)C(=O)O)CCCCC1)C(=O)NCCCc1cccc2c(OC(=O)CCCCCNC(=O)CCCC[C@@H]3SC[C@@H]4NC(=O)N[C@@H]43)cccc12 [Compound 4, (4R,5S,6S)-6-[5-(2-Oxo-hexahydro-thieno[3,4-d]imidazol-6-yl)-pentanoylamino]-hexanoic acid 5-{3-[3-carbamoyl-2-({1-[3-(4-hydroxy-phenyl)-2-(oxylyl-amino)-propionylamino]-cyclohexylcarbonyl}-amino)-propionylamino]-propyl}-naphthalen-1-yl ester]
Grb2 SH2 domain binding affinity (in words) (Grb2 SH2 domain; assay not stated): very poor Grb2 SH2 domain binding affinity
Inhibition of cell migration (in words) (PC3M cells [1]): No inhibition of cell migration
Capture of Grb2 on compound-conjugated SA beads (anti-Grb2 immunoblot) (Grb2): did not capture Grb2
Capture of Grb2 tryptic peptides (ESI-MS/MS) [7]: not by compound 4-conjugated beads

NC(=O)C[C@H](NC(=O)C1(NC(=O)[C@H](Cc2ccc(C(C(=O)O)C(=O)O)cc2)NC(=O)C(=O)O)CCCCC1)C(=O)NCCCc1cccc2c(OC(=O)CCCCCNC(=O)CCCC[C@@H]3SC[C@@H]4NC(=O)N[C@@H]43)cccc12 [Compound 3]
Ratio (Grb2 SH2 domain): 3
Inhibition of cell migration (in words) (PC3M cells [1]): significant and potent inhibition of migration
Capture of Grb2 SH3 domain-associated proteins (immunoblot) (Grb2; SA-bound compound): revealed the presence of Nck1, Nck2, Gab1 and Sos1
Capture of Grb2 on compound-conjugated SA beads (anti-Grb2 immunoblot) (Grb2): Grb2 was clearly retained
Capture of Grb2 tryptic peptides (ESI-MS/MS) [7]: captured by compound 3-conjugated SA beads
Protein Name (identified by mass spectrometry, captured by streptavidin-immobilized 3, but not by streptavidin-immobilized 4) [8]: histone H2B family ^b; also recorded: ribosomal protein S23; also recorded: ribosomal protein L17; also recorded: ribosomal protein S17; also recorded: pyruvate kinase 3 ^a
